Results published in ChEMBL document CHEMBL1129493 (J Med Chem, 1996).
Converted amounts (≈) assume the structure as drawn.

Legend:
[1] = species on record: Mus musculus; experiment: Number of mice infected to tat of total number of mice ([…]/[…]); assay type: functional, organism-based
[2] = species on record: Mus musculus; experiment: Effect on Pneumocystis carinii pneumonia in SCID mice; assay type: functional
How it was run: (§1)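 SCID mice (10-11/group) were dosed prophylactically once daily from day 1 postinfection, 42 doses. Test drug in D5W was given ip, then leucovorin 12 mg/kg sc 30 min later. Trimethoprim 50 mg/kg plus sulfamethoxazole 250 mg/kg was given orally, and controls received D5W ip and sc. Lung impression smears were taken 24 h after the last dose and stained by immunofluorescence. Infection was scored 0-4 semilogarithmically, reported as mean ± SEM and as infected/total mice.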

[3] = tested on: HCT-8; experiment: Activity was evaluated against HCT-8 tumor cells; assay type: functional, cell-based; conditions: Homo sapiens
How it was run: (§2)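 Cytotoxicity was read by MTT dye reduction for suspension cultures or sulforhodamine B for monolayer cultures. For reversal of multidrug resistance, reserpine was added as reversing agent ([…] as printed).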

[4] = biological target: T1, Dihydrofolate reductase (Candida albicans, UniProt P22906); experiment: Inhibition of Dihydrofolate reductase enzyme from Candida albicans
T1 sequence (P22906 whole entry): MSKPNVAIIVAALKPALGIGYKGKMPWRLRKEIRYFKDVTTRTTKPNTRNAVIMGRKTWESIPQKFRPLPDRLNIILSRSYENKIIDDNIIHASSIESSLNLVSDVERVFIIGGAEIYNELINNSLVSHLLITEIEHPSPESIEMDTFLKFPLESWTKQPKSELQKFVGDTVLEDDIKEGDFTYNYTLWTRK

[5] = biological target: T2, Dihydrofolate reductase (Homo sapiens, UniProt P00374); experiment: Inhibition of human recombinant Dihydrofolate reductase enzyme
T2 sequence (P00374 whole entry): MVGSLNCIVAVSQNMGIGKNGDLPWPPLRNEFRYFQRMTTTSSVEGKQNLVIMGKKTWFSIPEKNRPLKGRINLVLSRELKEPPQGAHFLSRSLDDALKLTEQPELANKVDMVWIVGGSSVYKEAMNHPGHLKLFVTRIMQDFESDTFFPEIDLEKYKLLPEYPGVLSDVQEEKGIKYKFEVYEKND

[6] = tested on: Candida albicans; experiment: Minimum inhibitory concentration evaluated against Candida albicans; assay type: functional
[7] = Tissue distribution of the in rat brain relative to plasma concentration of 1 mg/kg; relative concentration
[8] = Tissue distribution of the in rat lung relative to plasma concentration of 1 mg/kg; relative concentration
[9] = species on record: Mus musculus; experiment: Effect on Candida albicans nephritis and Meningitis in Immunosuppressed Mice brain in the presence of SMX; assay type: functional
How it was run: (§3)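 Immunosuppressed CD-1 female mice (10/group; cyclophosphamide 160 and 40 mg/kg ip on days -4 and -1) inoculated iv via lateral tail vein with 5 × 10^4 cfu C. albicans. Compound sc in 0.1 mL sesame oil (20 or 50 mg/kg) at 3, 7, 24, 30 h; sulfamethoxazole 200 mg/kg ip in D5W 1 h before each dose. Kidney and brain cultured at 48 h; log cfu/g tissue, duplicate or single experiments.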

[10] = species on record: Mus musculus; experiment: Effect on Candida albicans nephritis and Meningitis in Immunosuppressed Mice brain; assay type: functional
How it was run: (§4)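 Immunosuppressed CD-1 female mice (10/group) given cyclophosphamide ip, 160 and 40 mg/kg on days -4 and -1; C. albicans 5 × 10^4 cfu/mouse iv via lateral tail vein. Sc dosing of 20 or 50 mg/kg in sesame oil at 3, 7, 24, 30 h post-inoculation; sulfamethoxazole 200 mg/kg ip in D5W given 1 h before each dose. Kidney and brain cultured at 48 h; log cfu/g tissue.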

[11] = Cytotoxic activity was evaluated against Daoy tumor cells; assay type: functional, cell-based; conditions: Homo sapiens; how it was run: as §2
[12] = species on record: Mus musculus; experiment: Effect on Candida albicans nephritis and Meningitis in Immunosuppressed Mice kidney in the presence of SMX; assay type: functional; how it was run: as §3
[13] = tested on: Mus musculus; experiment: Effect on life span of mice with intraperitoneally implanted P388 Leukemic cells at 10 mg/kg by subcutaneous injection; assay type: functional
How it was run: (§5)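 CDF-1 female mice (18–20 g, 5 or 8/group); P388 or P388/ADR cells implanted ip at 1 × 10^6 cells. Dosing began 24 h later; agents suspended in 0.5% carboxymethyl cellulose plus 1% Tween 80, given sc or ip qd × 10. Read-out was percent increase in life span.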

[14] = tested on: 143B; experiment: Cytotoxic Activity was evaluated against 143B (TK-) tumor cells; assay type: functional, cell-based; conditions: Homo sapiens; how it was run: as §2
[15] = tested on: Mus musculus; experiment: Effect on life span of mice with intracranially implanted P388 Leukemic cells at 10 mg/kg by subcutaneous injection; assay type: functional
How it was run: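 CDF-1 female mice (18–20 g, 5 or 8/group); P388 leukemia, maintained by in vivo serial passage, implanted intracranially at 1 × 10^5 cells. Treatment started 24 h later; test agents suspended in 0.5% carboxymethyl cellulose plus 1% Tween 80, given sc or ip qd × 10. Read-out was percent increase in life span versus controls.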

[16] = species on record: Mus musculus; experiment: Number of mice infected to that of total number of mice (2/11); assay type: functional, organism-based
[17] = tested on: P388; experiment: Cytotoxic activity was evaluated against P388D1 tumor cells; assay type: functional, cell-based; conditions: Mus musculus; how it was run: as §2
[18] = Relative concentration of compound in brain compared to concentration in plasma (0.4 ug/mL) at the time of tissue collection from mice; relative concentration; assay type: ADME, organism-based; conditions: mouse, read-out: Activity
[19] = tested on: D54 cell line; experiment: Cytotoxic Activity was evaluated against D54 tumor cells; assay type: functional, cell-based; conditions: Homo sapiens; how it was run: as §2
[20] = tested on: Mus musculus; experiment: Effect on life span of mice with intraperitoneally implanted P388/ADR Leukemic cells at 10 mg/kg by subcutaneous injection; assay type: functional; how it was run: as §5
[21] = species on record: Mus musculus; experiment: Effect on Candida albicans nephritis and Meningitis in Immunosuppressed Mice kidney; assay type: functional; how it was run: as §4
[22] = Cytotoxic activity was evaluated against L tumor cells; assay type: functional, cell-based; conditions: Mus musculus; how it was run: as §2
[23] = tested on: NCI-H460; experiment: Cytotoxic Activity was evaluated against H460 tumor cells; assay type: functional, cell-based; conditions: Homo sapiens; how it was run: as §2
[24] = tested on: U-87 MG; experiment: Cytotoxic activity was evaluated against U87MG tumor cells; assay type: functional, cell-based, U-87MG ATCC; conditions: Homo sapiens; how it was run: as §2
[25] = tested on: U373 MG; experiment: Cytotoxic activity was evaluated against U373MG tumor cells; assay type: functional, cell-based, U-373MG ATCC; conditions: Homo sapiens; how it was run: as §2
[26] = tested on: A549; experiment: Cytotoxic activity evaluated against A549 tumor cells; conditions: Homo sapiens
[27] = species on record: Mus musculus; experiment: Effect on Pneumocystis carinii pneumonia in SCID mice in the presence of leucovorin; assay type: functional; how it was run: as §1
[28] = tested on: Vero; experiment: Cytotoxic Activity was evaluated against Vero tumor cells; assay type: functional, cell-based; conditions: Chlorocebus sabaeus; how it was run: as §2
[29] = tested on: P388; experiment: Cytotoxic Activity was evaluated against P388D1 cells; assay type: functional, Mus musculus; how it was run: as §2
[30] = tested on: MCF7; experiment: Cytotoxic Activity was evaluated against MCF-7 cells; assay type: functional, Homo sapiens; how it was run: as §2
[31] = tested on: KB 3-1; experiment: Cytotoxic activity was evaluated against KB3-1 cells; assay type: functional, Homo sapiens; how it was run: as §2
[32] = tested on: KB; experiment: Cytotoxic activity was evaluated against KBV-1 cells in presence of reserpine; assay type: functional, Homo sapiens; how it was run: as §2
[33] = tested on: P388; experiment: Cytotoxic activity was evaluated against P388D1/ADR cells; assay type: functional, Mus musculus; how it was run: as §2
[34] = tested on: KB; experiment: Cytotoxic activity was evaluated against KBV-1 cells; assay type: functional, Homo sapiens; how it was run: as §2
[35] = tested on: Mus musculus; experiment: Effect on life span of mice with intraperitoneally implanted P388 Leukemic cells; assay type: functional; how it was run: as §5
[36] = tested on: P388; experiment: Cytotoxic activity was evaluated against P388/ADR + reserpine cells; assay type: functional, Mus musculus; how it was run: as §2
[37] = tested on: Mus musculus; experiment: Effect on life span of mice with intraperitoneally implanted P388/ADR Leukemic cells; assay type: functional; how it was run: as §5
[38] = tested on: MCF7; experiment: Cytotoxic activity was evaluated against MCF-7/ADR cells; assay type: functional, Homo sapiens; how it was run: as §2
[39] = tested on: MCF7; experiment: Cytotoxic activity was evaluated against MCF-7/ADR+Reserpine cells; assay type: functional, Homo sapiens; how it was run: as §2

Row | Compound | IC50 [3] [nM] | Ki [4] [nM] | Ki [5] [nM] | MIC [6] [µg/mL] | further results
1 | Nc1nc(=O)c2c([nH]1)NCC(CNc1ccc(C(=O)N[C@@H](CCC(=O)O)C(=O)O)cc1)N2C=O (some centres not stated) [LEUCOVORIN] | – | – | – | – | No. of mice infected /total [1]: Number of mice infected to tat of total number of mice ([…]/[…]); Infection score [2]: 3
2 | Cc1nc(N)nc(N)c1-c1ccc(Cl)c(Cl)c1 [METOPRINE] | – | – | – | – | Kp [7]: 6.5; Kp [8]: 31
3 | CCc1cc2c3c(N)nc(N)nc3ccc2n1CC | 0.59 | 0.33 | 0.01 | 0.2 (≈ 0.783 µM) | –
4 | CCC(CC)n1c(C)cc2c3c(N)nc(N)nc3ccc21 | 0.74 | 0.03 | 0.0003 | 0.025 (≈ 0.0882 µM) | Log cfu/g of tissue [9]: 3.4; Log cfu/g of tissue [10]: 3.6; IC50 [11]: 2.3 nM; Log cfu/g of tissue [12]: 2.5; Increase in life-span [13]: 80%; IC50 [14]: 0.8 nM; Increase in life-span [15]: 50%; No. of mice infected /total [16]: Number of mice infected to that of total number of mice (2/[…]); IC50 [17]: 0.12 nM; Kp [18]: 10; IC50 [19]: 4.6 nM; Increase in life-span [20]: 20%; Log cfu/g of tissue [21]: 3.4; IC50 [22]: 0.6 nM; IC50 [23]: 0.5 nM; IC50 [24]: 2.1 nM; IC50 [25]: 2.3 nM; IC50 [26]: 0.4 nM; Infection score [27]: 0.18; IC50 [28]: 1 nM
5 | COc1cccc2c1C(=O)c1c(O)c3c(c(O)c1C2=O)C[C@@](O)(C(=O)CO)C[C@@H]3O[C@H]1C[C@H](N)[C@H](O)[C@H](C)O1 [DOXORUBICIN] | – | – | – | – | Relative IC50 [29]: 1; Relative IC50 [30]: 1; Relative IC50 [31]: 1; Relative IC50 [32]: 1.6; Relative IC50 [33]: 28 nM; Relative IC50 [34]: 61; Increase in life-span [35]: 130%; Relative IC50 [36]: 3.7 nM; Increase in life-span [37]: 30%; Relative IC50 [38]: 200; Relative IC50 [39]: 1.5
6 | Cc1cc(NS(=O)(=O)c2ccc(N)cc2)no1 [SULFAMETHOXAZOLE] | – | – | – | – | Log cfu/g of tissue [10]: 4.7; Log cfu/g of tissue [21]: 7.3
7 | Nc1nc(N)c2c(ccc3[nH]ccc32)n1 | 1450 | 23 | 1 | 0.8 (≈ 4.02 µM) | –
8 | CCCc1cc2c3c(N)nc(N)nc3ccc2n1CC | 3.1 | 0.65 | 0.024 | 0.1 (≈ 0.371 µM) | –

The next lines start with results.

Row | IC50 [3] [nM] | Ki [4] [nM] | Ki [5] [nM] | MIC [6] [µg/mL] | Compound | further results
9 | 7.4 | 0.22 | 0.0064 | 0.025 (≈ 0.0979 µM) | Cc1cc2c3c(N)nc(N)nc3ccc2n1C(C)C | –
10 | 0.57 | < 0.06 | 0.0002 | 0.1 (≈ 0.336 µM) | CCc1cc2c3c(N)nc(N)nc3ccc2n1C(CC)CC | –
11 | 580 | 25 | 0.23 | 1.6 (≈ 7.5 µM) | Cn1ccc2c3c(N)nc(N)nc3ccc21 | –
12 | 1.4 | 0.33 | < 0.002 | 0.1 (≈ 0.371 µM) | CCn1c(C(C)C)cc2c3c(N)nc(N)nc3ccc21 | –
13 | 1.3 | < 0.06 | 0.0002 | 0.05 (≈ 0.168 µM) | CC(C)n1c(C(C)(C)C)cc2c3c(N)nc(N)nc3ccc21 | –
14 | 3.3 | 0.12 | < 0.002 | 0.05 (≈ 0.196 µM) | CC(C)(C)c1cc2c(ccc3nc(N)nc(N)c32)[nH]1 | –
